Measurements published in ChEMBL document CHEMBL3526056, “Characterization of in vitro glucuronidation clearance of a range of drugs in human kidney microsomes: comparison with liver and intestinal glucuronidation and impact of albumin” (Drug Metab Dispos, 2012).

Experiments:
[1] = Fraction unbound in human liver microsomes at 1 uM after 30 to 60 mins by LC-MS/MS analysis; type: ADME
[2] = Clearance in iv dosed human; type: ADME, organism-based; settings: in vivo
Liver microsome [3] = assay: Unbound intrinsic glucuronidation clearance in human liver microsomes at 1 uM after 30 to 60 mins by LC-MS/MS analysis in presence of UDP-glucuronosyltransferase; type: ADME
Outline: (§1)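 Alamethicin-activated pooled microsomes (HLM 150 donors; HKM 8; HIM 18). Drug at 1 μM final, preincubated 5 min at 37°C in 0.1 M phosphate pH 7.1 with 3.45 mM MgCl2, 1.15 mM EDTA, 115 μM saccharic acid lactone. Started with […] cofactor (5 mM final), 30–60 min. Cofactor-free controls. Parent depletion by LC-MS/MS, single-exponential k. Corrected by HLM-dialysis fu,inc. Duplicates; n=3 (HIM n=1).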

[4] = Drug metabolism in human intestinal microsomes assessed as UGT1A8/2B7-mediated unbound intrinsic glucuronidation clearance at 1 uM after 30 to 60 mins by LC-MS/MS analysis; type: ADME, Intestine
Outline: (§2)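 Pooled alamethicin-activated human liver, kidney or intestinal microsomes. […] Duplicate incubations of 30–60 min, with no-cofactor controls. Parent depletion read by LC-MS/MS. k from a single-exponential fit, corrected by fu,inc.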

Liver microsome [5] = assay: Unbound intrinsic glucuronidation clearance in human liver microsomes at 1 uM after 30 to 60 mins by LC-MS/MS analysis in presence of UDP-glucuronosyltransferase and 2% bovine serum albumin; type: ADME; outline: as §2
[6] = Unbound intrinsic glucuronidation clearance in human intestinal microsomes at 1 uM after 30 to 60 mins by LC-MS/MS analysis in presence of UDP-glucuronosyltransferase; type: ADME, Intestine, Microsome; outline: as §1
[7] = Drug metabolism in human liver microsomes assessed as UGT1A8/2B7-mediated unbound intrinsic glucuronidation clearance at 1 uM after 30 to 60 mins by LC-MS/MS analysis; type: ADME; outline: as §2
[8] = Ratio of UGT1A8/2B7-mediated unbound intrinsic glucuronidation clearance in human intestinal microsomes to UGT1A8/2B7-mediated unbound intrinsic glucuronidation clearance in human liver microsomes at 1 uM in presence of 2% bovine serum albumin; type: ADME
Outline: (§3)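 Ratios of mean unbound CLint,UGT, each scaled per g tissue, between pooled liver, kidney and intestinal microsomes. Values come from 1 μM substrate-depletion assays in pH 7.1 phosphate at 37°C, run with or without BSA (1% for acids, 2% for bases/neutral drugs). Corrected for nonspecific binding. Kidney and liver n = 3; intestine n = 1; each in duplicate.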

[9] = Fraction unbound in human plasma
[10] = Unbound intrinsic glucuronidation clearance in human kidney microsomes at 1 uM after 30 to 60 mins by LC-MS/MS analysis in presence of UDP-glucuronosyltransferase; type: ADME, microsome; outline: as §1
[11] = Ratio of UGT1A8/2B7-mediated unbound intrinsic glucuronidation clearance in human kidney microsomes to UGT1A8/2B7-mediated unbound intrinsic glucuronidation clearance in human liver microsomes at 1 uM; type: ADME; outline: as §3
[12] = Unbound intrinsic glucuronidation clearance in human kidney microsomes at 1 uM after 30 to 60 mins by LC-MS/MS analysis in presence of UDP-glucuronosyltransferase and 2% bovine serum albumin; type: ADME, microsome; outline: as §2
[13] = Fraction unbound in human liver microsomes at 1 uM […] by LC-MS/MS analysis in presence of 2% bovine serum albumin; type: ADME
[14] = Unbound intrinsic glucuronidation clearance in human intestinal microsomes at 1 uM after 30 to 60 mins by LC-MS/MS analysis in presence of UDP-glucuronosyltransferase and 2% bovine serum albumin; type: ADME, Intestine, Microsome; outline: as §2
[15] = Fraction unbound in human intestinal microsomes at 1 uM after 30 to 60 mins by LC-MS/MS analysis; type: ADME, Intestine, Microsome
[16] = Fraction unbound in human kidney microsomes at 1 uM after 30 to 60 mins by LC-MS/MS analysis; type: ADME
[17] = Glucuronidation clearance in human liver microsomes in presence of bovine serum albumin; type: ADME
[18] = Drug metabolism in human liver microsomes assessed as UGT1A8/2B7-mediated unbound intrinsic glucuronidation clearance at 1 uM after 30 to 60 mins by LC-MS/MS analysis in presence of 2% bovine serum albumin; type: ADME; outline: as §2
[19] = Ratio of UGT1A8/2B7-mediated unbound intrinsic glucuronidation clearance in human kidney microsomes to UGT1A8/2B7-mediated unbound intrinsic glucuronidation clearance in human intestinal microsomes at 1 uM in presence of 2% bovine serum albumin; type: ADME; outline: as §3
Liver microsome [20] = assay: Fraction metabolized glucuronidation in human liver microsomes in presence of UDP-glucuronosyltransferase and bovine serum albumin; type: ADME
[21] = Glucuronidation clearance in human liver microsomes; type: ADME
[22] = Drug metabolism in human kidney microsomes assessed as UGT1A8/2B7-mediated unbound intrinsic glucuronidation clearance at 1 uM after 30 to 60 mins by LC-MS/MS analysis in presence of 2% bovine serum albumin; type: ADME; outline: as §2
[23] = Ratio of UGT1A8/2B7-mediated unbound intrinsic glucuronidation clearance in human kidney microsomes to UGT1A8/2B7-mediated unbound intrinsic glucuronidation clearance in human intestinal microsomes at 1 uM; type: ADME; outline: as §3
[24] = Drug metabolism in human kidney microsomes assessed as UGT1A8/2B7-mediated unbound intrinsic glucuronidation clearance at 1 uM after 30 to 60 mins by LC-MS/MS analysis; type: ADME; outline: as §2
[25] = Ratio of unbound intrinsic glucuronidation clearance in human intestinal microsomes in presence of 2% bovine serum albumin to unbound intrinsic glucuronidation clearance in human intestinal microsomes in absence of bovine serum albumin; type: ADME, Intestine, Microsome
Outline: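 Ratios of mean scaled unbound CLint,UGT (per g tissue) between tissues, or between with and without BSA. Microsomal depletion assays at 1 μM, or 5 μM for propofol, in pH 7.1 phosphate at 37°C, read by LC-MS/MS. Kidney and liver n = 3, intestine n = 1, each in duplicate.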

Liver microsome [26] = assay: Fraction metabolized glucuronidation in human liver microsomes in presence of UDP-glucuronosyltransferase; type: ADME
[27] = Ratio of UGT1A8/2B7-mediated unbound intrinsic glucuronidation clearance in human kidney microsomes to UGT1A8/2B7-mediated unbound intrinsic glucuronidation clearance in human liver microsomes at 1 uM in presence of 2% bovine serum albumin; type: ADME; outline: as §3
[28] = Ratio of UGT1A8/2B7-mediated unbound intrinsic glucuronidation clearance in human intestinal microsomes to UGT1A8/2B7-mediated unbound intrinsic glucuronidation clearance in human liver microsomes at 1 uM; type: ADME; outline: as §3
[29] = Ratio of drug level blood to plasma in human; type: ADME; settings: blood and plasma
[30] = molecular target: T1, UDP-glucuronosyltransferase 2B7 (Homo sapiens, UniProt P16662); assay: Drug metabolism in human intestinal microsomes assessed as UGT2B7-mediated unbound intrinsic glucuronidation clearance at 1 uM after 30 to 60 mins by LC-MS/MS analysis; type: ADME, Intestine
T1 sequence (P16662 whole entry): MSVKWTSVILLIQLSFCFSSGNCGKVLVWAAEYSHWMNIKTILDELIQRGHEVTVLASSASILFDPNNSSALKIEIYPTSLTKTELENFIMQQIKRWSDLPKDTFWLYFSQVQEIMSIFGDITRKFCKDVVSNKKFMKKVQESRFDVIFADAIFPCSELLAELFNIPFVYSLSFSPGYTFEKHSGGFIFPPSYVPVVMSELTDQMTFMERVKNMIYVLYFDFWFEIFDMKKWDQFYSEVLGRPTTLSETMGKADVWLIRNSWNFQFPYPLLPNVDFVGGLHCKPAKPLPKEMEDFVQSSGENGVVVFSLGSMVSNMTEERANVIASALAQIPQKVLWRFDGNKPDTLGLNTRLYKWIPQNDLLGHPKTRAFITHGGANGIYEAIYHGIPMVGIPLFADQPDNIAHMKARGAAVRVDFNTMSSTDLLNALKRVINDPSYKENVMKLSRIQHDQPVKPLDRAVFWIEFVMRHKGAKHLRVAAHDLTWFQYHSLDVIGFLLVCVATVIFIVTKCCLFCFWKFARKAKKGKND

[31] = Renal clearance in human; type: ADME, organism-based, Kidney; settings: in vivo
[32] = molecular target: T1, UDP-glucuronosyltransferase 2B7; assay: Drug metabolism in human kidney microsomes assessed as UGT2B7-mediated unbound intrinsic glucuronidation clearance at 1 uM after 30 to 60 mins by LC-MS/MS analysis; type: ADME
Liver microsome [33] = assay: Unbound intrinsic glucuronidation clearance in human liver microsomes at 1 uM after 30 to 60 mins by LC-MS/MS analysis in presence of UDP-glucuronosyltransferase and 1% bovine serum albumin; type: ADME
Liver microsome [34] = assay: Fraction unbound in human liver microsomes at 1 uM after 30 to 60 mins by LC-MS/MS analysis in presence of 1% bovine serum albumin; type: ADME; settings: microsomes, 1 µM
[35] = molecular target: T1, UDP-glucuronosyltransferase 2B7; assay: Drug metabolism in human liver microsomes assessed as UGT2B7-mediated unbound intrinsic glucuronidation clearance at 1 uM after 30 to 60 mins by LC-MS/MS analysis; type: ADME
[36] = molecular target: T1, UDP-glucuronosyltransferase 2B7; assay: Drug metabolism in human liver microsomes assessed as UGT2B7-mediated unbound intrinsic glucuronidation clearance at 1 uM after 30 to 60 mins by LC-MS/MS analysis in presence of 1% bovine serum albumin; type: ADME
[37] = molecular target: T1, UDP-glucuronosyltransferase 2B7; assay: Drug metabolism in human kidney microsomes assessed as UGT2B7-mediated unbound intrinsic glucuronidation clearance at 1 uM after 30 to 60 mins by LC-MS/MS analysis in presence of 1% bovine serum albumin; type: ADME
[38] = Unbound intrinsic glucuronidation clearance in human intestinal microsomes at 1 uM after 30 to 60 mins by LC-MS/MS analysis in presence of UDP-glucuronosyltransferase and 1% bovine serum albumin; type: ADME, Intestine, Microsome
[39] = Unbound intrinsic glucuronidation clearance in human kidney microsomes at 1 uM after 30 to 60 mins by LC-MS/MS analysis in presence of UDP-glucuronosyltransferase and 1% bovine serum albumin; type: ADME, microsome

C=CCN1CC[C@]23c4c5ccc(O)c4O[C@H]2C(=O)CC[C@@]3(O)[C@H]1C5 [NALOXONE]
fraction unbound at 1 µM [1]: 1
clearance [2]: 1.3 L/h/kg
CL free (Liver microsome [3]): 10 µL/min/mg
CL free [4]: 0.01 mL/min/g
CL free (Liver microsome [5]): 55.6 µL/min/mg
CL free [6]: 0.502 µL/min/mg
CL free [7]: 0.402 mL/min/g
Ratio [8]: 0.131
fraction unbound [9]: 0.57
CL free [10]: 10.9 µL/min/mg
Ratio [11]: 0.348
CL free [12]: 52.7 µL/min/mg
fraction unbound at 1 µM [13]: 0.96
CL free [14]: 14.2 µL/min/mg
fraction unbound at 1 µM [15]: 1
fraction unbound at 1 µM [16]: 1
CLhep predicted [17]: 1.16 L/h/kg
CL free [18]: 2.22 mL/min/g
Ratio [19]: 2.31
Drug metabolism (Liver microsome [20]): 0.89
CLhep predicted [21]: 0.846 L/h/kg
CL free [22]: 0.675 mL/min/g
Ratio [23]: 13.5
CL free [24]: 0.14 mL/min/g
Ratio [25]: 28
Drug metabolism (Liver microsome [26]): 0.65
Ratio [27]: 0.304
Ratio [28]: 0.026
blood plasma ratio [29]: 1

Cc1ccc(C)c(OCCCC(C)(C)C(=O)O)c1 [GEMFIBROZIL]
CL free [30]: 0.492 mL/min/g
CL renal [31]: 0.0012 L/h/kg
CL free [32]: 3.39 mL/min/g
fraction unbound at 1 µM [1]: 0.9
CL free (Liver microsome [3]): 259 µL/min/mg
CL free (Liver microsome [33]): 1840 µL/min/mg
CL free [6]: 23.9 µL/min/mg
Fu (Liver microsome [34]): 0.01
CL free [35]: 10.4 mL/min/g
CL free [36]: 73.6 mL/min/g
fraction unbound [9]: 0.005
CL free [10]: 265 µL/min/mg
fraction unbound at 1 µM [15]: 0.82
CL free [37]: 24.4 mL/min/g
CL free [38]: 40 µL/min/mg
fraction unbound at 1 µM [16]: 0.9
CLhep predicted [17]: 0.116 L/h/kg
Drug metabolism (Liver microsome [20]): 0.86
CLhep predicted [21]: 0.107 L/h/kg
Drug metabolism (Liver microsome [26]): 0.79
CL free [39]: 1910 µL/min/mg
